Source: article PMC3683571 (Journal of the American Chemical Society, 2013)
Entries after “also recorded” stand apart in the source; their conditions may differ.

Columns and labels:
PSMA = PSMA (Homo sapiens, UniProt Q04609); test: Biosensing; format: binding
In short: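 Virus-PEDOT films, with ligand-displaying phage either unwrapped or wrapped with a chemically synthesized ligand wrapper, were exposed to a series of PSMA dimer concentrations. The read-out was relative impedance change (ΔR/Ro) versus frequency, with noise taken as the SD of five impedance measurements. Controls were films with control phage, ligand-free films, and films with wrapper alone; transferrin receptor served as a specificity target. Kd, Hill n and LOD came from Hill fits.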

PSMA dimer = test: Phage-based ELISA, binding to PSMA dimer; conditions: as shown in Figure 1
[1] = in previous studies, no reference given; cited from earlier work
PSMA monomer = test: Phage-based ELISA, binding to PSMA monomer; conditions: Figure 1, standard error (n = 3)

Chain of PSMA (Q04609 whole entry): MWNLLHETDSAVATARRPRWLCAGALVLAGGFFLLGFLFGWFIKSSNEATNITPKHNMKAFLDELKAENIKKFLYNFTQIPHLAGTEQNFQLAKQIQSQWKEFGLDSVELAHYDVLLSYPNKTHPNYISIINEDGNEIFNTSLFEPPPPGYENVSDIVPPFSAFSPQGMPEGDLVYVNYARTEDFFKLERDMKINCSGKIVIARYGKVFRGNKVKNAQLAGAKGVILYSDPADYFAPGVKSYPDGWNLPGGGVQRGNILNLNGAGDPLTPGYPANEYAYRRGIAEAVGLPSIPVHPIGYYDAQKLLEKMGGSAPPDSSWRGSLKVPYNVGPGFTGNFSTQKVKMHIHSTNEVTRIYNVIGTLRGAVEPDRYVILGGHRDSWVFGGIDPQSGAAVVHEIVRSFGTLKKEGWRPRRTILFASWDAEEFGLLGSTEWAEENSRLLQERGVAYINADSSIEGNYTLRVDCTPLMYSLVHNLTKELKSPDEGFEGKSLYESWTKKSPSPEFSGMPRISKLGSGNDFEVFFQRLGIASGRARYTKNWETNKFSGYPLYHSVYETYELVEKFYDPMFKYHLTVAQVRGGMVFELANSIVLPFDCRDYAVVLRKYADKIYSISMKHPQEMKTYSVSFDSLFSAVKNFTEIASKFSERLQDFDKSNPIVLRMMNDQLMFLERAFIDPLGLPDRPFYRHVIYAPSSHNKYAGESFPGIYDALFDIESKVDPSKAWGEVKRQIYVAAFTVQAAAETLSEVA

| Sequence | solubility in water [1] | binding to the PSMA monomer (ELISA) (PSMA monomer) | other results |
| --- | --- | --- | --- |
| CALCEFLG [KCS-1] |  |  | binding to PSMA / change in impedance, negative controls (PSMA; EIS, PBF-Tween buffer, PEDOT films): no significant binding to PSMA; also recorded: negligible change in impedance caused by the wrapper |
| CALCEFLG [compound 1] | limited solubility in water |  | apparent affinity for PSMA, peptide 1 versus peptide 2 (PSMA dimer): much lower apparent affinity for PSMA than peptide 2 |
| CALCEFLG [phage-1] |  | Neither phage-displayed ligand binds with significant affinity to the PSMA monomer |  |
| SECVEVFQNSCDW [compound 2] | limited solubility in water |  |  |
| SECVEVFQNSCDW [phage-2] |  | Neither phage-displayed ligand binds with significant affinity to the PSMA monomer | LOD (calculated) (PSMA; PBF, defined as 3x over background signal, calculated from line fits to the data in Figure 4F): 6 nM; cooperative binding (PSMA; from n-values obtained >1, Hill fit, PBF): can access cooperative binding |
